According to ChEMBL document CHEMBL1140132, “Virtual screening, identification, and biochemical characterization of novel inhibitors of the reverse transcriptase of human immunodeficiency virus type-1” (J Med Chem, 2008):
Calls of active or inactive are those of the source. No cut-off for these calls is given here.

How the values were obtained:
[1] = test system: Human immunodeficiency virus 1; experiment: Antiviral activity against HIV1 infected in human 721.221 B lymphocytes assessed as inhibition of pseudovirus infection; conditions: Human immunodeficiency virus 1, 721.221
Escherichia coli = experiment: Inhibition of DNA dependent DNA polymerase activity of Escherichia coli DNA polymerase 1 Klenow fragment assessed as residual enzyme activity at 50 ug/ml relative to control
[2] = Selectivity index, ratio of inhibition of DNA dependent DNA polymerase activity of Escherichia coli DNA polymerase 1 Klenow fragment to inhibition of DNA dependent DNA polymerase activity of HIV1 BH10 recombinant reverse transcriptase p66/p51
Summary of the method: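 Ratio of residual Klenow fragment DNA-dependent DNA polymerase activity to residual HIV-1 RT activity. Both enzymes were assayed side by side under identical conditions: activated herring sperm DNA at 20 µg/mL, all four dNTPs, 37 °C, 1% DMSO, compound at 50 µg/mL.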

[3] = target: Human immunodeficiency virus type 1 reverse transcriptase (Human immunodeficiency virus 1, UniProt Q72547, Y181C); experiment: Inhibition of RNA dependent DNA polymerase activity of HIV1 reverse transcriptase Y181C mutant expressed in Escherichia coli BL21
[4] = target: T1, Human immunodeficiency virus type 1 reverse transcriptase (Human immunodeficiency virus 1, UniProt Q72547); experiment: Inhibition of RNA dependent DNA polymerase activity of HIV1 BH10 recombinant reverse transcriptase p66/p51 assessed as residual enzyme activity
Summary of the method: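 Recombinant RT RNA-dependent DNA polymerase activity measured as [3H]dTTP incorporation into poly(rA)n·oligo(dT)12-18 at 37 °C in 1% DMSO. Inhibitor was mixed into buffer before RT was added. Compound present at 50 µg/mL final.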

[5] = test system: Human immunodeficiency virus 2; experiment: Inhibition of RNA dependent DNA polymerase activity of HIV2 recombinant reverse transcriptase at 140 uM
[6] = Selectivity index, ratio of CC50 for human 721.221 cells to IC50 for HIV1 pseudovirus infection; format: functional
Summary of the method: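 CC50 in 721.221 cells from a 72 h XTT viability assay, divided by IC50 against infection by VSV-G-pseudotyped HIV-1 GFP reporter virus. For the infection assay, cells were infected with 5.6 µg/mL Polybrene and 1% DMSO in RPMI, then fixed at 48–72 h and analysed by flow cytometry. IC50 came from a four-parameter logistic fit.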

[7] = target: T1, Human immunodeficiency virus type 1 reverse transcriptase; experiment: Inhibition of DNA dependent DNA polymerase activity of HIV1 BH10 recombinant reverse transcriptase p66/p51 assessed as residual enzyme activity
Summary of the method: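 Recombinant RT DNA-dependent DNA polymerase assay at 37 °C in 1% DMSO, with the inhibitor premixed into buffer before RT was added. Template was activated herring sperm DNA, 20 µg/mL final, with all four dNTPs. Compound present at 50 µg/mL final.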

[8] = target: Human immunodeficiency virus type 1 reverse transcriptase (Human immunodeficiency virus 1) (UniProt Q72547); experiment: Inhibition of HIV1 BH10 recombinant reverse transcriptase p66/p51 RNase H activity assessed as residual enzyme activity
Summary of the method: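 FRET RNase H assay: RT at 6 nM with 1 mM DTT, incubated with a fluorescein-RNA/DNA-dabcyl hybrid substrate ± inhibitor for 30 min at 37 °C. Hydrolysis is read as emitted fluorescence, in triplicate. Residual activity is relative to the inhibitor-free control.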

[9] = test system: Human immunodeficiency virus type 1 reverse transcriptase (Human immunodeficiency virus 1), Q72547 [L100I,K103N]; experiment: Inhibition of DNA dependent DNA polymerase activity of HIV1 reverse transcriptase L100I/K103N mutant expressed in Escherichia coli DH5alpha
Summary of the method: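 DDDP assay on activated herring sperm DNA (20 µg/mL final) with all four dNTPs, at 37 °C with 1% DMSO. Inhibitor in DMSO is premixed into the buffer before RT is added. Read-out is dNTP incorporation. Dose-response is fitted to a four-parameter logistic for IC50. Values are means of three independent experiments.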

[10] = test system: Human immunodeficiency virus 1; experiment: Antiviral activity against HIV1 infected in human 293T cells; format: functional, organism-based; conditions: Human immunodeficiency virus 1, HEK-293T
[11] = test system: Human immunodeficiency virus 2; experiment: Inhibition of DNA dependent DNA polymerase activity of HIV2 recombinant reverse transcriptase at 140 uM
[12] = test system: Human immunodeficiency virus 1; experiment: Antiviral activity against HIV1 infected in human 293T cells assessed as inhibition of pseudovirus infection; format: functional, organism-based; conditions: Human immunodeficiency virus 1, HEK-293T
[13] = test system: Human immunodeficiency virus 1; experiment: Antiviral activity against HIV1 infected in human CEM cells; format: functional, organism-based; conditions: Human immunodeficiency virus 1, CCRF-CEM
[14] = test system: Human immunodeficiency virus 1; experiment: Antiviral activity against HIV1 infected in 8186 T cells; format: functional, organism-based; conditions: Human immunodeficiency virus 1, T-cell
[15] = Cytotoxicity against human 721.221 cells after 72 hrs by XTT assay; format: cell-based
Summary of the method: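 721.221 B lymphocytes incubated 72 h at 37 °C with a range of inhibitor concentrations, each concentration in triplicate. Viability read by XTT absorbance at 450 nm, with 620 nm reference. CC50 is the concentration reducing viability by 50% versus the inhibitor-free control.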

[16] = target: T1, Human immunodeficiency virus type 1 reverse transcriptase; experiment: Inhibition of RNA dependent DNA polymerase activity of HIV1 BH10 recombinant reverse transcriptase p66/p51 assessed as residual enzyme activity at 616 nM using rA.dT substrate by steady state kinetic assay
[17] = target: T1, Human immunodeficiency virus type 1 reverse transcriptase; experiment: Inhibition of RNA dependent DNA polymerase activity of HIV1 BH10 recombinant reverse transcriptase p66/p51 assessed as residual enzyme activity at 616 nM using dTTP substrate by steady state kinetic assay
[18] = target: Human immunodeficiency virus type 1 reverse transcriptase (Human immunodeficiency virus 1) (UniProt Q72547); experiment: Inhibition of RNA dependent DNA polymerase activity of HIV1 BH10 recombinant reverse transcriptase p66/p51 assessed as residual enzyme activity at 616 nM using variable enzyme levels by steady state kinetic assay relative to control

Structure (SMILES): CCOC(=O)CCCNC(=S)Nc1ccc(Cl)c(C(F)(F)F)c1
- IC50 [1]: 1.6 µM

Structure (SMILES): COc1cccc(CCNC(=S)Nc2ccc(Br)c(C)c2)c1OC
- IC50 [1]: 7.7 µM

Structure (SMILES): CCCOCCCNC(=S)Nc1cccc(C(=O)OCC)c1
- Activity (Escherichia coli): 56.6%
- Ratio [2]: 1.2

Structure (SMILES): S=C(NCc1ccco1)NC1CCCCC1
- IC50 [1]: > 20 µM

Structure (SMILES): Cc1cc(NC(=S)NCCC2=CCCCC2)ccc1Br
- IC50 [1]: 0.23 µM

Structure (SMILES): CCOC(=O)CCN(Cc1ccco1)C(=S)Nc1cccc(OC)c1
- IC50 [1]: > 20 µM

Structure (SMILES): CCCOCCCNC(=S)Nc1ccc(Br)c(C)c1
- Activity (Escherichia coli): 14.4%
- Ratio [2]: 0.6

Structure (SMILES): Cc1ccc(NC(=S)N2CCc3c([nH]c4ccccc34)C2)c(Cl)c1
- IC50 [1]: > 20 µM

Structure (SMILES): CCCOCCCNC(=S)Nc1ccc(C(C)(C)C)cc1
- Activity (Escherichia coli): 13.8%
- Ratio [2]: 0.4

Structure (SMILES): CCCOCCCNC(=S)Nc1cc(OC)ccc1OC
- IC50 [1]: 3 µM

Structure (SMILES): S=C(NCc1ccco1)N1CCO[C@H](COc2cncc(Cl)c2)C1
- IC50 [1]: > 20 µM

Structure (SMILES): O=S(=O)(Nc1n[nH]cc1Br)c1cccc2nsnc12
- IC50 [3]: 20 µM
- IC50 [4]: 2.8 µM
- inhibition [5]: 50%
- Ratio CC50/IC50 [6]: >446
- IC50 [7]: 3.3 µM
- Activity [8]: inactive
- Activity [9]: Active
- IC50 [1]: 0.37 µM

Structure (SMILES): CCCCc1ccc(NC(=S)NCCCOCCC)cc1
- Activity (Escherichia coli): 74.2%
- Ratio [2]: 2.4

Structure (SMILES): C=CCOc1nc(OCC=C)nc(OC[C@@H]2CN(C(=S)NCc3ccco3)CCO2)n1
- IC50 [1]: > 20 µM

Structure (SMILES): CCCOCCCNC(=S)Nc1ccc(F)cc1Br
- Activity (Escherichia coli): 47.6%
- Ratio [2]: 1.2

Structure (SMILES): CCCOCCCNC(=S)Nc1ccc(Cl)cc1Cl
- Activity (Escherichia coli): 13.2%
- Ratio [2]: 0.2

Structure (SMILES): CCCOCCCNC(=S)Nc1cc(Cl)ccc1OC
- Activity (Escherichia coli): 50.8%
- Ratio [2]: 3.2
- IC50 [1]: 0.32 µM

Structure (SMILES): CCCOCCCNC(=S)Nc1cccc(Cl)c1C
- Activity (Escherichia coli): 10.8%
- Ratio [2]: 0.4

Structure (SMILES): COc1ccc(CCn2cc(NC(=O)CCc3ccoc3)cn2)cc1OC
- IC50 [1]: > 20 µM

Structure (SMILES): CCCOCCCNC(=S)Nc1ccc(Br)cc1
- Activity (Escherichia coli): 48.4%
- Ratio [2]: 1.7

Structure (SMILES): CCCOCCCNC(=S)Nc1cccc(C#N)c1
- Activity (Escherichia coli): 75.2%
- Ratio [2]: 1.1

Structure (SMILES): CCCOCCCNC(=S)Nc1cc(C)c(C)cc1C
- Activity (Escherichia coli): 64.4%
- Ratio [2]: 2.9

Structure (SMILES): CCCOCCCNC(=S)Nc1ccc(Cl)cc1C
- Activity (Escherichia coli): 47.5%
- IC50 [1]: 2.6 µM

Structure (SMILES): CCCOCCCNC(=S)Nc1ccc(N(C)C)cc1
- Activity (Escherichia coli): 11.1%
- Ratio [2]: 0.2

Structure (SMILES): CCCOCCCNC(=S)Nc1ccc(Cl)c(C(F)(F)F)c1
- Activity (Escherichia coli): 2.2%
- Ratio [2]: 0.5

Structure (SMILES): CC(C)(C)CNC(=O)Nc1cc(C(F)(F)F)cc(C(F)(F)F)c1
- IC50 [1]: > 20 µM

Structure (SMILES): CCCOCCCNC(=S)Nc1ccccc1OCC
- Activity (Escherichia coli): 87.1%
- Ratio [2]: 5.4
- IC50 [1]: 0.43 µM

Structure (SMILES): S=C(NCc1ccco1)Nc1ccc(Cl)cc1
- IC50 [1]: > 20 µM

Structure (SMILES): CCCCc1ccc(NC(=S)NCCCOCCC)c(C)c1
- Activity (Escherichia coli): 4.5%
- Ratio [2]: 0.2

Structure (SMILES): CCCOCCCNC(=S)Nc1cc(C)ccc1Cl
- Activity (Escherichia coli): 76.5%
- Ratio [2]: 4.4
- IC50 [1]: 0.67 µM

Structure (SMILES): CCCOCCCNC(=S)Nc1ccc(Br)c(Cl)c1
- Activity (Escherichia coli): 1%
- Ratio [2]: 0.2

Structure (SMILES): COc1ccccc1NC(=S)NCc1ccco1
- IC50 [1]: > 20 µM

Structure (SMILES): CCCOCCCNC(=S)Nc1cc(F)ccc1F
- Activity (Escherichia coli): 47.5%
- Ratio [2]: 0.6

Structure (SMILES): C[C@H](NC(=S)Nc1ccc(Cl)cc1)c1ccccc1
- IC50 [1]: 4 µM

Structure (SMILES): CCCOCCCNC(=S)Nc1ccccc1Cl
- Activity (Escherichia coli): 59.3%
- Ratio [2]: 1.2

Structure (SMILES): Cc1ccnc2c1NC(=O)c1cccnc1N2C1CC1 [NEVIRAPINE]
- IC50 [10]: 0.05 µM
- Activity (Escherichia coli): 47.5%
- Activity [11]: inactive
- IC50 [12]: 0.014 µM
- Activity [8]: inactive
- IC50 [13]: 0.024 µM
- IC50 [14]: 0.04 µM
- Activity [9]: Active

Structure (SMILES): CCCOCCCNC(=S)Nc1ccc(C(=O)OC)cc1
- Activity (Escherichia coli): 2.6%
- Ratio [2]: 0.2

Structure (SMILES): CCCOCCCNC(=S)Nc1cc(C)ccc1OC
- Activity (Escherichia coli): 71.7%
- Ratio [2]: 4.3
- IC50 [1]: 0.89 µM

Structure (SMILES): Cc1ccc(CCN2C(=O)CS[C@@H]2c2ccc(C)o2)cc1
- IC50 [1]: > 20 µM

Structure (SMILES): CCCOCCCNC(=S)Nc1cc(OC)c(Cl)cc1OC
- CC50 at 72 h [15]: 58 µM
- Activity (Escherichia coli): 62.2%
- IC50 [3]: 70 µM
- IC50 [4]: 0.51 µM
- inhibition [5]: 50%
- Ratio CC50/IC50 [6]: 345
- Ki [16]: 1.8 µM
- IC50 [7]: 0.94 µM
- Activity [8]: inactive
- Ki [17]: 1.1 µM
- Ratio [2]: 7.4
- Activity [18]: 59%
- Activity [9]: Active
- IC50 [1]: 0.17 µM

Structure (SMILES): CCCOCCCNC(=S)Nc1cccc(OC)c1
- Activity (Escherichia coli): 98.7%
- Ratio [2]: 3.2
